Consider eight compounds from PubChem BioAssay AID588717 (Southern Research Specialized Biocontainment Screening …, 2011).

Results filed as inconclusive are left out. Calls of active or inactive are those of the source.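 Rule for the calls: active = viability below 80% at one or more tested concentrations; inconclusive = replicate runs disagree on the 80% viability cutoff; inactive = viability above 80% at every tested concentration.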

System in the first assay: not listed separately
The experiment in a line: Vero E6 cell cytotoxicity, dose response, cytotoxicity control for P. falciparum PFM1AAP inhibitor project, M1 aminopeptidase campaign (AID 588717). Conditions: Vero E6 viability, CellTiter-Glo luminescence, 72 h; at 50 µM (top of the series). In a few lines:
(§1)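 Material: Vero E6 cells | Quantity: 3000 cells/well | Medium: E-MEM plus 10% FBS | Times: 72 h treatment, 37 °C | Detection: ATP-based luminescence with CellTiter-Glo reagent | Measure: % viability vs vehicle, CC50 from curve fit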
On to `COc1cccc(-c2ccc(S(=O)(=O)N3CCC(C(=O)NCc4ccc5c(c4)OCO5)CC3)s2)c1`, for which the viability was 83.4% (inactive). Take `COc1ccc(-c2ccc(S(=O)(=O)N3CCC(C(=O)NCc4ccc5c(c4)OCO5)CC3)s2)cc1`: the viability is 84.2% (inactive). As for `CC[C@H](C)[C@H](NS(=O)(=O)c1ccc(Br)s1)C(=O)O`, the viability was 104% (inactive). Still for that read-out and setting: the value for `CC[C@H](C)[C@H](NC(=O)c1ccc([N+](=O)[O-])cc1)C(=O)NCc1ccc(C(F)(F)F)cc1` was 92.2% (inactive); that for `CC[C@H](C)[C@H](NC(=O)c1ccc([N+](=O)[O-])cc1)C(=O)NCc1ccccc1` was 88.9% (inactive); that for `CC[C@H](C)[C@H](NS(=O)(=O)c1ccc(Br)s1)C(=O)NCc1ccc(F)cc1` was 97% (inactive). As to `CC[C@H](C)[C@H](NS(=O)(=O)c1cccs1)C(=O)NCc1ccc(F)cc1`, the viability is 95.5% (inactive).

Another assay concerns Vero E6 viability, CellTiter-Glo luminescence, 72 h. The description is as above.
Settings: not given
In a few lines:
as §1
For the compound `CC[C@H](C)[C@H](NS(=O)(=O)c1ccc(Br)s1)C(=O)NCc1ccc(C(F)(F)F)cc1`, the CC50 is 28.7 µM.
